Measured values taken from BindingDB's records for doi:10.1021/jm0003900 (Ferring Research Institute, 2001).
*1 amine or outer side, *2 acyl side, *3 side chain or, on linkers, in order; H or OH if unused. Where a SMILES comes first, the peptide text is derived from it. [ ]: non-standard residue; d: D form. Phe(4-NH(5-NH2triazol-3-yl)) = Nc1nc(Nc2ccc(C[C@H](N)C(=O)O)cc2)n[nH]1; X1 = Nc1nc(Nc2ccc(C[C@@H](N[*:1])C(=O)[*:2])cc2)n[nH]1; dPhe(4-Cl) = N[C@H](Cc1ccc(Cl)cc1)C(=O)O; d2Nal = N[C@H](Cc1ccc2ccccc2c1)C(=O)O; Lys(iPr) = CC(C)NCCCC[C@H](N)C(=O)O; d3Pal = N[C@H](Cc1cccnc1)C(=O)O

Target: T1, Gonadotropin-releasing hormone receptor (Homo sapiens, UniProt P30968)
T1 sequence (P30968 whole entry): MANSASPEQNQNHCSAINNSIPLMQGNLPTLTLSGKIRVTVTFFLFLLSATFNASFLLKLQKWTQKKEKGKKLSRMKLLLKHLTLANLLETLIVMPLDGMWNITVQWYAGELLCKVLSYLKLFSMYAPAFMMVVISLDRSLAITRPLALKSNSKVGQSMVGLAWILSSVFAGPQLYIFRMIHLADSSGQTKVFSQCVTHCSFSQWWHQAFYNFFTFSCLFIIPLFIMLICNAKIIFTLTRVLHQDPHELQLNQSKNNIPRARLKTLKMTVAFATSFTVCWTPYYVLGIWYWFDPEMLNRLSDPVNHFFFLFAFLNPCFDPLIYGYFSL
Assay: Competitive antagonism of GnRH-induced response in the reporter gene assay
In short: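 Same HEK293 human GnRH receptor luciferase reporter cells. Seven-point GnRH curve (10 µM to 10 pM final) run in duplicate without or with four to five increasing compound concentrations (10 min preincubation, 37 °C), then 5 h and luminescence. GnRH EC50 at each level by four-parameter logistic fit, giving pA2; mean of two determinations in duplicate.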

CC(=O)N[C@H](Cc1ccc2ccccc2c1)C(=O)N[C@H](Cc1ccc(Cl)cc1)C(=O)N[C@H](Cc1cccnc1)C(=O)N[C@@H](CO)C(=O)N[C@@H](Cc1ccc(Nc2n[nH]c(N)n2)cc1)C(=O)N[C@H](Cc1ccc(Nc2n[nH]c(N)n2)cc1)C(=O)N[C@@H](CC(C)C)C(=O)N[C@@H](CCCCNC(C)C)C(=O)N1CCC[C@H]1C(=O)N[C@H](C)C(N)=O [Ac-D-Nal-[D-(pCl)Phe]-D-Pal-Ser-[Aph(Atz)]-D-[Aph(Atz)]-Leu-ILys-Pro-DAla-NH2] (Ac-[d2Nal][dPhe(4-Cl)][d3Pal]S[Phe(4-NH(5-NH2triazol-3-yl))][X1]L[Lys(iPr)]P[dA]-NH2)
Kd: 1.58 nM

CC(=O)Nc1ccc(C[C@@H](NC(=O)[C@H](Cc2ccc(NC(=O)C3CNC(=O)N3)cc2)NC(=O)[C@H](CO)NC(=O)[C@@H](Cc2cccnc2)NC(=O)[C@@H](Cc2ccc(Cl)cc2)NC(=O)[C@@H](Cc2ccc3ccccc3c2)NC(C)=O)C(=O)N[C@@H](CC(C)C)C(=O)N[C@@H](CCCCNC(C)C)C(=O)N2CCC[C@H]2C(=O)N[C@H](C)C(N)=O)cc1 (stereo partly drawn) [Ac-D-Nal-[D-(pCl)Phe]-D-Pal-Ser-[Aph(Imz)]-D-[Aph(Ac)]-Leu-ILys-Pro-DAla-NH2]
Kd: 0.631 nM
